# Measurements reported in ChEMBL document CHEMBL4364341, “Radiosensitization of Head and Neck Squamous Cell Carcinoma (HNSCC) by a Podophyllotoxin” (ACS Med Chem Lett, 2019).
# The source made the active and inactive calls. The calls are words filed in the database; no cut-off is given here.
# Columns and labels:
# FaDu [1] = test: Synergistic antiproliferative activity against human FADU cells assessed as reduction in cell viability at 1 uM preincubated for 1 hr followed by irradiation with 5 Gy IR and measured after 6 days by MTT assay relative to control; assay type: functional; settings: light or radiation study
# In short: (§1)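 FaDu or SCC-25 cells were grown in DMEM with 10% FBS at 37 °C and 5% CO2. They were seeded at 1000 cells/well in 96-well plates for 24 h, then dosed with compound (fresh DMSO stock diluted in medium) or vehicle. After 1 h, X-rays were given with a sliding 5 mm lead shield, so one plate held 0, 2.5, 5 and 10 Gy columns. After 6 days, MTT (0.5 mg/mL, 45 min) was added, then DMSO, and A570 was read. Values were normalised to the unirradiated vehicle control. Fractional inhibition = 1 − surviving fraction.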
# SCC-25 [2] = test: Synergistic antiproliferative activity against human SCC25 cells assessed as reduction in cell viability at 1 uM preincubated for 1 hr followed by irradiation with 5 Gy IR and measured after 6 days by MTT assay relative to control; settings: SCC-25, light or radiation study
# FaDu [3] = test: Synergistic induction of apoptosis in human FADU cells assessed as increase in caspase at 0.5 uM followed by irradiation with 5 Gy IR incubated for 48 hrs by luminescence based analysis; assay type: functional, cell-based
# FaDu [4] = test: Antiproliferative activity against human FADU cells assessed as fractional inhibition at 0.5 uM after 6 days in absence of irradiation by MTT assay; assay type: functional; in short: as §1
# SCC-25 [5] = test: Synergistic induction of cell cycle arrest in human SCC25 cells assessed as increase in accumulation at G2/M phase at 0.5 uM followed irradiation with 5Gy IR incubated for 24 hrs by propidium iodide staining based flow cytometry; assay type: functional
# In short: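 FaDu or SCC-25 cells, untreated, given 5 Gy IR, drug, or drug plus 5 Gy. Cell-cycle distribution by propidium iodide staining and flow cytometry at 6 h and 24 h after treatment. G0/G1, S and G2/M fractions compared with control by t test.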
# FaDu [6] = test: Synergistic antiproliferative activity against human FADU cells assessed as reduction in cell viability at 1 uM preincubated for 1 hr followed by irradiation with 2.5 Gy IR and measured after 6 days by MTT assay relative to control; assay type: functional; settings: light or radiation study; in short: as §1
# SCC-25 [7] = test: Antiproliferative activity against human SCC25 cells assessed as fractional inhibition at 5 uM after 6 days in absence of irradiation by MTT assay; assay type: functional; in short: as §1
# FaDu [8] = test: Synergistic antiproliferative activity against human FADU cells assessed as combination index at 0.005 uM preincubated for 1 hr followed by irradiation with 5 Gy IR and measured after 6 days by MTT assay; assay type: functional
# In short: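 Combination index was calculated by the Chou–Talalay median-effect method from the 6-day MTT viability data of the single-plate compound/X-ray (2.5, 5, 10 Gy) design. CI < 1 denotes synergy, CI = 1 additivity and CI > 1 antagonism.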
# FaDu [9] = test: Synergistic antiproliferative activity against human FADU cells assessed as fractional inhibition at 0.5 uM preincubated for 1 hr followed by irradiation with 2.5 Gy IR and measured after 6 days by MTT assay (reference value: 0.131); assay type: functional; in short: as §1
# SCC-25 [10] = test: Synergistic antiproliferative activity against human SCC25 cells assessed as fractional inhibition at 0.5 uM preincubated for 1 hr followed by irradiation with 2.5 Gy IR and measured after 6 days by MTT assay (reference value: 0.011); assay type: functional
# In short: (§2)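 SCC-25 cells seeded 1000/well in 96-well plates in DMEM/10% FBS and left 24 h. Drug or vehicle added, then after 1 h X-irradiated to 2.5, 5 or 10 Gy on one plate using a shifted lead shield. Plates incubated 6 days, then MTT (0.5 mg/mL, 45 min), DMSO solubilisation, absorbance at 570 nm. Fractional inhibition = 1 − fraction of surviving cells.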
# SCC-25 [11] = test: Synergistic antiproliferative activity against human SCC25 cells assessed as combination index at 0.5 uM preincubated for 1 hr followed by irradiation with 10 Gy IR and measured after 6 days by MTT assay; assay type: functional
# In short: (§3)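 SCC-25 cells grown in DMEM with 10% FBS at 37 °C, 5% CO2, seeded 1000 cells/well in 96-well plates and left 24 h. Drug in DMSO, diluted in complete medium, added 1 h before X-irradiation. A movable 5 mm lead shield gave 0, 2.5, 5 or 10 Gy on one plate. After 6 days, MTT readout at 570 nm. Combination index by Chou–Talalay from viability data.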
# SCC-25 [12] = test: Synergistic antiproliferative activity against human SCC25 cells assessed as combination index at 5 uM preincubated for 1 hr followed by irradiation with 5 Gy IR and measured after 6 days by MTT assay; assay type: functional; in short: as §3
# SCC-25 [13] = test: Synergistic antiproliferative activity against human SCC25 cells assessed as fractional inhibition at 0.05 uM preincubated for 1 hr followed by irradiation with 2.5 Gy IR and measured after 6 days by MTT assay (reference value: 0.011); assay type: functional; in short: as §2
# FaDu [14] = test: Antiproliferative activity against human FADU cells assessed as fractional inhibition at 0.05 uM after 6 days in absence of irradiation by MTT assay; assay type: functional; in short: as §1
# FaDu [15] = test: Synergistic antiproliferative activity against human FADU cells assessed as fractional inhibition at 5 uM preincubated for 1 hr followed by irradiation with 2.5 Gy IR and measured after 6 days by MTT assay (reference value: 0.131); assay type: functional; in short: as §1
# FaDu [16] = test: Synergistic antiproliferative activity against human FADU cells assessed as fractional inhibition at 0.5 uM preincubated for 1 hr followed by irradiation with 5 Gy IR and measured after 6 days by MTT assay (reference value: 0.097); assay type: functional; in short: as §1
# SCC-25 [17] = test: Induction of cell cycle arrest in human SCC25 cells at 0.5 uM by propidium iodide staining based flow cytometry; assay type: functional
# In short: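 Cell-cycle distribution was measured by propidium iodide staining and flow cytometry. Readings were taken 6 and 24 h after compound alone, 5 Gy IR alone, or the combination, against control.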
# SCC-25 [18] = test: Synergistic antiproliferative activity against human SCC25 cells assessed as fractional inhibition at 0.05 uM preincubated for 1 hr followed by irradiation with 10 Gy IR and measured after 6 days by MTT assay (reference value: 0.347); assay type: functional; in short: as §2
structure (smiles),measurement,setting,value
COc1ccc2c(c1)N(CCO)C1=C(C(=O)OC1)C2c1ccccc1 (stereo not drawn),inhibition at 1 µM,FaDu [1],48%
same,inhibition at 1 µM,SCC-25 [2],65%
same,Activity,FaDu [3],Active
same,fractional inhibitory concentration index (FICI),FaDu [4],0.264
same,fold change (FC),SCC-25 [5],2
same,inhibition at 1 µM,FaDu [6],30%
same,fractional inhibitory concentration index (FICI),SCC-25 [7],0.744
same,CI,FaDu [8],1.822
same,fractional inhibitory concentration index (FICI),FaDu [9],0.443
same,fractional inhibitory concentration index (FICI),SCC-25 [10],0.452
same,CI,SCC-25 [11],0.663
same,CI,SCC-25 [12],0.652
same,fractional inhibitory concentration index (FICI),SCC-25 [13],0.74
same,fractional inhibitory concentration index (FICI),FaDu [14],0.186
same,fractional inhibitory concentration index (FICI),FaDu [15],0.501
same,fractional inhibitory concentration index (FICI),FaDu [16],0.425
same,Activity,SCC-25 [17],inactive
same,fractional inhibitory concentration index (FICI),SCC-25 [18],0.379
